Bioassay records: PubChem BioAssay, several laboratories
Exocytosis inh: LAMP-1 surface exposure blockers, TALL-104 cells – cell-based, flow cytometry, MLPCN library, primary screen. TALL-104 LAMP-1 surface exposure; cells stimulated with thapsigargin and PMA. inhibition, % at 10 µM. 0.66% of 360,000 active. AID 651702, 2012;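 active = inhibition above about 55%, limit read from the data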
T cell HTS: modulators of CD8 T cell-vesicle binding, primary screen, mouse 2C CD8+ T cells, flow cytometry | 2C CD8+ T cell-vesicle binding; stronger effect = lower value | response (vesicle binding), % at 7 µM | 0.068% of 330,000 active | AID 2052, 2009;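 active = response, share of CD8 T cells binding vesicles, and their 90th percentile fluorescence all below set limits, cut at about 80% in these data, passing the limit was not always enough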;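 note: values below 100% mean blocked vesicle binding to the CD8+ T cells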
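incubation = binding step 1.5 h, 37 °C, antibody labelling 20 min, ice | test system = 2C mouse CD8+ T cells | read-out basis = percent CD8+ FL2 mean versus row control | controls = Peptide-free naked vesicles (low) and QL9 vesicles with 0.7% DMSO vehicle (high) | detection = flow cytometry of vesicle-bound cells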
V-ATPase pHluor: regulators of yeast V-ATPase proton pumping, primary screen, pHLuorin cytosolic pH fluorescence. S. cerevisiae. response, % at 10 µM. 0.37% of 350,000 active; in the data active = response mostly above about 7.3%, no sharp cut-off; inactive = mostly below about 5.4%; note: actives read high
MPTP inh: mitochondrial permeability transition pore inhibitors, primary screen, biochemical, isolated mouse mitochondria, absorbance; Ca2+ swelling absorbance, 30 min; inhibition, % at 10 µM; 1.4% of 360,000 active; AID 602449, 2012;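 active = inhibition of 50% or more, scaled per plate between neutral and stimulator controls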;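 note: 0% = DMSO wells given calcium and 100% = 1 mM EGTA wells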
rCAG RNA binder: binders of r(CAG) RNA repeats, primary screen, biochemical, fluorescence; inhibition, % at 3 µM; r(CAG) RNA repeat, TO-PRO-1 dye displacement fluorescence; 1.3% of 370,000 active;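 active = inhibition above the plate cutoff, the mean of all test compounds on that plate plus 3 SD, cut at about 35% in these data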;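 note: 0% = DMSO alone and 100% = 100 µM mitoxantrone as full dye displacement; higher means more dye released from RNA so lower well fluorescence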
Beta2AR agonist: beta2AR agonists driving receptor internalization, primary screen, cell-based, FAP fluorogen, flow cytometry | Am2.2-beta2AR cells | response, % (no concentration beside the values) | AID 504454, 2011 | 0.43% of 340,000 active | Beta-2 adrenergic receptor (Homo sapiens), P07550;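 active = response above a set limit, near 3 SD of response in nonfluorescent compounds, cut at about 42% in these data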
Target sequence (P07550 whole entry, looked up): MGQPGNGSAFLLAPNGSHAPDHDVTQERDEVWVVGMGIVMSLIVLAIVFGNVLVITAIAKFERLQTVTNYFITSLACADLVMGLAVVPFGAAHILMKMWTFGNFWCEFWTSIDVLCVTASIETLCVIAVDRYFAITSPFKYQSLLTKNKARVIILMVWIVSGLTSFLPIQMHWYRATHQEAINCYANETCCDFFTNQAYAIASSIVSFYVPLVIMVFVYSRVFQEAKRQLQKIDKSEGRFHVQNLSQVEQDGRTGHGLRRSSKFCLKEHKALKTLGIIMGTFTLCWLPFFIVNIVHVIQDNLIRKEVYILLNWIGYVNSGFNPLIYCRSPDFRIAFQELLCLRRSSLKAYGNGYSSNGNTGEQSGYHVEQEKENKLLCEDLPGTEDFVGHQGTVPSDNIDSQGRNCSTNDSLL
B2AR ag CP1: beta2AR agonists via receptor internalization, confirmation, cell-based, FAP fluorogen, flow cytometry, single point, cherry pick 1. Am2.2-beta2AR cells, FAP surface receptor; stronger effect = lower value. percent response (surface receptor), % at 10 µM. 25% of 1,100 active. shares compounds with Beta2AR agonist;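 active = surface receptor percent response at or below 58%, roughly 3 SD from nonfluorescent compounds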
FAP fluor counter: flagged in Am2.2 fluorescence counterscreen for beta-2AR agonists; shares compounds with Beta2AR agonist; Am2.2 cells, FAP fluorogen flow cytometry; stronger effect = lower value; calls only at 10 µM; 1,100 tested, under 10 active;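 active = percent response below a set limit in fluorescence channel 1 and below 50% in channel 8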
* = called active by the depositor. Sampled rows, rich in hits. Any-hit rate of the full collection: about 3.8%.

For Cc1cccc(OCc2n(CC(=O)OC3CC(C)CCC3C(C)C)c3ccccc3[n+]2C)c1 (stereo not drawn) the results were Exocytosis inh 89.0*, T cell HTS 525.8, V-ATPase pHluor -1.1, MPTP inh 8.6, Beta2AR agonist 10.4, B2AR ag CP1 96.1 and FAP fluor counter inactive.
`CCOC(=O)C1=CCC(c2ccc([N+](=O)[O-])cc2)N(S(=O)(=O)c2ccc(C)cc2)C1` (stereo not drawn) gave rCAG RNA binder 6.1.
For CCOC(=O)C1=CCN(S(=O)(=O)c2ccc(Br)cc2)C1c1cccc(Br)c1 (stereo not drawn) the results were rCAG RNA binder 5.1.
`COc1ccc(CCN2C(=O)c3[nH]nc(-c4ccccc4O)c3C2c2cccc(Cl)c2)cc1` (stereo not drawn) gave Exocytosis inh 62.3*, T cell HTS 451.2, V-ATPase pHluor 2.4, MPTP inh 10.7, rCAG RNA binder 20.1 and Beta2AR agonist 24.4.
Nc1cccc(C#Cc2ccc3c(=O)c4ccccc4oc3c2)c1 was read as Exocytosis inh 3.3, T cell HTS 524.2, V-ATPase pHluor -0.1, MPTP inh -0.3, rCAG RNA binder 13.9, Beta2AR agonist 47.5*, B2AR ag CP1 27.8* and FAP fluor counter inactive.
Screening CCOC(=O)[C@@]12CCCC=C1N(CCc1ccc(Cl)cc1)C(=O)[C@H]2CC(=O)NCC1CCCCC1 returned rCAG RNA binder 4.3.
For CC(C)(C)OC(=O)NCCc1ccccc1/C=C/S(=O)(=O)NCc1ccccc1 the results were rCAG RNA binder 2.5.
COC(=O)c1cc2c(c3c4ccccc4n(S(=O)(=O)c4ccccc4)c13)C(=O)N(Cc1ccc(N(C)C)cc1)C2 was read as rCAG RNA binder 17.2.
`COc1ccc(-c2cn[nH]c2-c2ccc(OCc3ccc(F)cc3)cc2O)cc1OC` gave Exocytosis inh 19.1, T cell HTS 157.8, V-ATPase pHluor -0.9, MPTP inh 6.5, rCAG RNA binder 5.7 and Beta2AR agonist 1.0.
O=C(CSc1nnc(-c2cccnc2)n1Cc1ccco1)Nc1ccc(Cl)cc1 was read as rCAG RNA binder 5.3.
Screening CC(C)Cc1nc2sc3c(NCc4ccco4)ncnc3c2c2c1COC(C)(C)C2 returned Exocytosis inh -3.4, T cell HTS inactive, V-ATPase pHluor 2.3, MPTP inh 6.9, rCAG RNA binder 5.4, Beta2AR agonist 65.1*, B2AR ag CP1 27.6* and FAP fluor counter inactive.
`Cc1ccc(-n2c(SCC(=O)Nc3ccccc3-c3ccccc3)nnc2-c2ccco2)cc1` gave rCAG RNA binder 1.2.
For Cc1cc(C)cc(CC(=O)N2CCC2(C)C(=O)NS(=O)(=O)c2ccccc2C)c1 (stereo not drawn) the results were Exocytosis inh -3.0, MPTP inh 0.4 and rCAG RNA binder 16.5.
Screening N=c1n(CC(=O)c2ccc(Br)cc2)c2ccccc2n1Cc1ccccc1 returned Exocytosis inh -3.4, T cell HTS 330.6, V-ATPase pHluor 2.2, MPTP inh 0.3, rCAG RNA binder 14.7, Beta2AR agonist 73.9*, B2AR ag CP1 33.4* and FAP fluor counter inactive.
Screening COC(=O)N1C[C@H](OC)[C@H]2C[C@@H]1c1ccccc1O2 returned rCAG RNA binder 0.5.
`CCOc1ccc(/C=C2/SC(=S)N(C(C(=O)O)c3ccccc3)C2=O)cc1OCC` (stereo not drawn) gave Exocytosis inh 4.4, V-ATPase pHluor -0.9, MPTP inh -5.7, rCAG RNA binder 11.3 and Beta2AR agonist 0.5.
COC(=O)c1c(C)cc(OC(C)=O)c(C)c1OC(C)=O was read as Exocytosis inh -2.4, T cell HTS 410.9, V-ATPase pHluor -3.2, MPTP inh 1.1, rCAG RNA binder 0.0 and Beta2AR agonist 0.0.
O=[N+]([O-])c1cccc(-c2nc(-c3ccccc3)c(-c3cccs3)[nH]2)c1 was read as Exocytosis inh -7.7, T cell HTS 495.8, V-ATPase pHluor -1.7, MPTP inh -11.6, rCAG RNA binder 5.5, Beta2AR agonist 50.5*, B2AR ag CP1 110.7 and FAP fluor counter inactive.
`C#CCCCN([C@H](C(=O)OC)C(C)C)S(=O)(=O)c1ccccc1Br` gave rCAG RNA binder -0.5.
For O=[N+]([O-])c1ccc(-[n+]2ccc3ccccc3c2)c([N+](=O)[O-])c1 the results were Exocytosis inh 2.7, T cell HTS 253.5, V-ATPase pHluor -2.0, MPTP inh -2.1, rCAG RNA binder 4.5, Beta2AR agonist 47.3*, B2AR ag CP1 39.6* and FAP fluor counter inactive.
For COc1ccc(-c2cc(C(F)F)n3ncc(C(=O)N4CCc5ccccc54)c3n2)cc1 the results were Exocytosis inh -3.8, T cell HTS 309.5, V-ATPase pHluor -1.6, MPTP inh 1.9, rCAG RNA binder 3.0 and Beta2AR agonist 0.1.
For CCN(CC)c1ccc(NC(=O)CSc2nnc(SCc3ccc(Cl)cc3)s2)cc1 the results were rCAG RNA binder 5.7.
`COc1ccccc1-c1cc(C(F)(F)F)nc(S(=O)(=O)CCCC(=O)NC(C)C)n1` gave Exocytosis inh 4.2, T cell HTS 469.3, V-ATPase pHluor -2.4, MPTP inh -1.2, rCAG RNA binder -2.1, Beta2AR agonist 98.4*, B2AR ag CP1 54.3* and FAP fluor counter inactive.
`CCC1=NN2C(=N)/C(=C/c3cc(C)n(Cc4ccccc4)c3C)C(=O)N=C2S1` gave Exocytosis inh 12.2, T cell HTS 480.3, V-ATPase pHluor -5.7, MPTP inh 9.7, rCAG RNA binder 16.5 and Beta2AR agonist 0.2.
Cc1c(C(=O)N2CCc3ccccc3C2)oc2ccc(S(=O)(=O)N3CCCCCC3)cc12 was read as Exocytosis inh -0.5, T cell HTS 219.3, V-ATPase pHluor 0.4, MPTP inh 0.4, rCAG RNA binder 3.8, Beta2AR agonist 47.6*, B2AR ag CP1 63.1 and FAP fluor counter inactive.
Screening COC(=O)[C@]12CCCCC=C1N(Cc1ccc(OC)cc1)C(=O)[C@@H]2CC(=O)NCC12CC3CC(CC(C3)C1)C2 returned rCAG RNA binder 5.9.
Screening C/C=C/c1ccccc1OCCCN1CCC(C(O)(c2ccccc2)c2ccccc2)CC1 returned rCAG RNA binder 0.2.
